From ChEMBL document CHEMBL1126975 (J Med Chem, 1993)

Columns and labels:
[1] = biological target: T1, Amine oxidase [flavin-containing] B (Rattus norvegicus, UniProt P19643); test: Ex-Vivo Time course of evaluation for the percentage inhibition of MAO-B for 4 hr at single dose 5 mg/kg through oral gavage (p<0.001); assay type: organism-based; set-up: dose 5 mg/kg, route oral
T1 sequence (P19643 whole entry): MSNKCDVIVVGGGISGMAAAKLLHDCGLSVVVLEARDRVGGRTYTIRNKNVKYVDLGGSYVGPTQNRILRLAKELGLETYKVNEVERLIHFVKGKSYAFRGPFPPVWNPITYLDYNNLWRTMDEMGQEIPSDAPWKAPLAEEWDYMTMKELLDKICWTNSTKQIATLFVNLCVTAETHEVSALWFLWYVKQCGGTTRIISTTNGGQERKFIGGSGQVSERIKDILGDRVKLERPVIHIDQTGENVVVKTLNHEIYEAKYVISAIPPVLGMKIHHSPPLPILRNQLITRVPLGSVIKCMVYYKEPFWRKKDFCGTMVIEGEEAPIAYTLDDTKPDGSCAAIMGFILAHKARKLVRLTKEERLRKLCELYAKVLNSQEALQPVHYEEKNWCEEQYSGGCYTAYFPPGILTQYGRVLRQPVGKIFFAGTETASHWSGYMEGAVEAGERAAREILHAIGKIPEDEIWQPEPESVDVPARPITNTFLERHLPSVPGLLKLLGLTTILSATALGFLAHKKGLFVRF
Outline: (§1)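 Fasted male Sprague-Dawley rats (150 g) dosed orally by gavage, drug suspended in Tween 80 plus 0.5% methylcellulose; vehicle controls. The 100 mg/kg arm was dosed daily for 9 days. Four rats per time point; brains frozen and homogenized in 0.1 M phosphate pH 7.4. Assayed at 37 °C with 8 μM [14C]PEA for 1 min; toluene/ethyl acetate extraction. Percent inhibition vs control, mean ± SEM.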

[2] = biological target: T1, Amine oxidase [flavin-containing] B; test: Compound was evaluated for the reversibility test for the percentage inhibition of MAO B at 6.25 nM before the test
[3] = biological target: T1, Amine oxidase [flavin-containing] B; test: Compound was evaluated for the time-dependence inhibition of MAO-B at 20 minutes pre-incubation periods
Outline: (§2)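 Male Sprague-Dawley rat brain crude mitochondrial fraction, MAO B. Drug preincubated with enzyme at 37 °C for 0, 20, 30 or 60 min, then radiochemical assay with 5 μM [14C]PEA at pH 7.4. IC50 read graphically from 9–12 concentrations; three experiments in duplicate.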

[4] = biological target: T1, Amine oxidase [flavin-containing] B; test: Ex-Vivo Time course of evaluation for the percentage inhibition of MAO-B for 1 hr at single dose 1 mg/kg through oral gavage (p<0.001); assay type: organism-based; set-up: dose 1 mg/kg, route oral; outline: as §1
[5] = biological target: T1, Amine oxidase [flavin-containing] B; test: Ex-Vivo Time course of evaluation for the percentage inhibition of MAO-B for 24 hr at single dose 1500 mg/kg through oral gavage; assay type: organism-based; set-up: dose 1500 mg/kg, route oral
[6] = biological target: T2, Amine oxidase [flavin-containing] A (Rattus norvegicus, UniProt P21396); test: Compound was evaluated for the time-dependence inhibition of MAO-A at 60 minutes of preincubated period. values are same with or without pre-incubation
T2 sequence (P21396 whole entry): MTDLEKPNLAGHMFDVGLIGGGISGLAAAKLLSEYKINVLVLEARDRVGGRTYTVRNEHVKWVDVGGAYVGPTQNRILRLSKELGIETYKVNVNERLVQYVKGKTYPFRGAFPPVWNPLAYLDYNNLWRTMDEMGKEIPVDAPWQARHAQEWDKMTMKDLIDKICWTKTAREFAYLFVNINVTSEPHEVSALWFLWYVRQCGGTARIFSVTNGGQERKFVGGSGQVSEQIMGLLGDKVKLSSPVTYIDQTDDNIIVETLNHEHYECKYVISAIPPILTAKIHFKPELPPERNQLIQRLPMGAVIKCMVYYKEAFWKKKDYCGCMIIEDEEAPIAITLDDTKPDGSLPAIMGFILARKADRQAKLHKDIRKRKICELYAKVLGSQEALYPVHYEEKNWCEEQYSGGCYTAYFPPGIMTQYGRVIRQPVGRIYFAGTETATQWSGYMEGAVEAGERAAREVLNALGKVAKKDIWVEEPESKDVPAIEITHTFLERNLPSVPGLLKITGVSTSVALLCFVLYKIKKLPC

[7] = biological target: T1, Amine oxidase [flavin-containing] B; test: Ex-Vivo Time course of evaluation for the percentage inhibition of MAO-B for 1 hr at single dose 5 mg/kg through oral gavage (p<0.001); assay type: organism-based; set-up: dose 5 mg/kg, route oral; outline: as §1
[8] = biological target: T1, Amine oxidase [flavin-containing] B; test: Ex-Vivo Time course of evaluation for the percentage inhibition of MAO-B for 1 hr at single dose 100 mg/kg through oral gavage (p<0.001); assay type: organism-based; set-up: dose 100 mg/kg, route oral
[9] = biological target: T1, Amine oxidase [flavin-containing] B; test: Ex-Vivo Time course of evaluation for the percentage inhibition of MAO-B for 24 hr at single dose 100 mg/kg through oral gavage; assay type: organism-based; set-up: dose 100 mg/kg, route oral
[10] = biological target: T1, Amine oxidase [flavin-containing] B; test: Compound was evaluated for the time-dependence inhibition of MAO-B at 60 minutes preincubation periods; outline: as §2
[11] = biological target: T1, Amine oxidase [flavin-containing] B; test: In vitro inhibitory activity on rat brain MAO-B.
Outline: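 Radiochemical assay at 37 °C, pH 7.4: MAO A with 10 μM [14C]5-HT, MAO B with 5 μM [14C]PEA. Drug preincubated 20 min with enzyme. Three experiments in duplicate.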

[12] = biological target: T1, Amine oxidase [flavin-containing] B; test: Compound was evaluated for the reversibility test for the percentage inhibition of MAO B at 6.25 nM after the test
Outline: (§3)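 Rat brain crude mitochondrial fraction (1.94 mg protein/mL) preincubated 1 h at 37 °C with or without inhibitor at 6.25 or 12.5 nM. Then diluted 200-fold in 100 mM phosphate pH 7.4 with 100 μM PEA, held 4 h at 37 °C, pelleted, and washed 1 h in buffer without PEA. Assayed under standard conditions (PEA 1 min); percent inhibition vs control.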

[13] = biological target: T1, Amine oxidase [flavin-containing] B; test: Ex-Vivo Time course of evaluation for the percentage inhibition of MAO-B for 24 hr at once-daily dose for 9 days 100 mg/kg through oral gavage (p<0.001)
[14] = biological target: T1, Amine oxidase [flavin-containing] B; test: Ex-Vivo Time course of evaluation for the percentage inhibition of MAO-B for 1 hr at single dose 1500 mg/kg through oral gavage (p<0.001); assay type: organism-based; set-up: dose 1500 mg/kg, route oral; outline: as §1
[15] = Selectivity for B form was estimated by the ratio of IC50 (MAO A) at 60 min to that of (MAO B)
[16] = biological target: T1, Amine oxidase [flavin-containing] B; test: Ex-Vivo Time course of evaluation for the percentage inhibition of MAO-B for 24 hr at single dose 1 mg/kg through oral gavage (not significant Wilcoxom''s test); assay type: organism-based; set-up: dose 1 mg/kg, route oral; outline: as §1
[17] = biological target: T1, Amine oxidase [flavin-containing] B; test: Ex-Vivo Time course of evaluation for the percentage inhibition of MAO-B for 0.5 hr at single dose 5 mg/kg through oral gavage (p<0.001); assay type: organism-based; set-up: dose 5 mg/kg, route oral; outline: as §1
[18] = biological target: T1, Amine oxidase [flavin-containing] B; test: Ex-Vivo Time course of evaluation for the percentage inhibition of MAO-B for 24 hr at single dose 1500 mg/kg through oral gavage (p<0.001); assay type: organism-based; set-up: dose 1500 mg/kg, route oral; outline: as §1
[19] = biological target: T2, Amine oxidase [flavin-containing] A; test: In Vitro evaluation for the inhibitory activity on rat brain by MAO-A
Outline: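 Male Sprague-Dawley rat brain crude mitochondrial fraction, 0.195 mg protein/mL. Radiochemical assay at 37 °C, pH 7.4: MAO A with 10 μM [14C]5-HT, MAO B with 5 μM [14C]PEA. Drug preincubated 20 min with enzyme. […] Three experiments in duplicate.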

[20] = biological target: T1, Amine oxidase [flavin-containing] B; test: Ex-Vivo percentage inhibition of MAO-B after 24 hr single 5 mg/kg dose by oral gavage; assay type: organism-based; set-up: dose 5 mg/kg, route oral
Outline: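 Ex vivo oral gavage in fasted male Sprague-Dawley rats (Tween 80 / 0.5% methylcellulose), four rats per group. Brain homogenate taken 24 h after dosing. MAO B assayed with 8 μM [14C]PEA, 1 min at 37 °C; percent inhibition vs vehicle control.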

[21] = biological target: T1, Amine oxidase [flavin-containing] B; test: Ex-Vivo Time course of evaluation for the percentage inhibition of MAO-B for 4 hr at single dose 1 mg/kg through oral gavage (p<0.001); assay type: organism-based; set-up: dose 1 mg/kg, route oral; outline: as §1
[22] = biological target: T1, Amine oxidase [flavin-containing] B; test: Compound was evaluated for the time-dependence inhibition of MAO-B at 30 minutes pre-incubation periods; outline: as §2
[23] = biological target: T1, Amine oxidase [flavin-containing] B; test: Ex-Vivo Time course of evaluation for the percentage inhibition of MAO-B for 0.5 hr at single dose 1 mg/kg through oral gavage [p<0.01 (Bonferroni's test)]; assay type: organism-based; set-up: dose 1 mg/kg, route oral; outline: as §1
[24] = biological target: T1, Amine oxidase [flavin-containing] B; test: Compound was evaluated for the time-dependence inhibition of MAO-B at 0 minute pre-incubation periods; outline: as §2
[25] = biological target: T1, Amine oxidase [flavin-containing] B; test: Compound was evaluated for the reversibility test for the percentage inhibition of MAO B at 6.25 nM before the test at 12.5 nM
[26] = biological target: T1, Amine oxidase [flavin-containing] B; test: Compound was evaluated for the reversibility test for the percentage inhibition of MAO B at 6.25 nM after the test at 12.5 nM; outline: as §3

Structure (SMILES): N#CCCn1nc(-c2ccc(OCc3ccccc3)cc2)oc1=O
- inhibition at 5 mg/kg [1]: 83%
- inhibition at 0.00625 µM [2]: 35%
- IC50 [3]: 2.7 nM
- inhibition at 1 mg/kg [4]: 86%
- inhibition at 1500 mg/kg [5]: 2%
- IC50 [6]: > 100000 nM
- inhibition at 5 mg/kg [7]: 87%
- inhibition at 100 mg/kg [8]: 90%
- inhibition at 100 mg/kg [9]: 3%
- IC50 [10]: 1.4 nM
- IC50 [11]: 2.2 nM
- inhibition at 0.00625 µM [12]: 102%
- inhibition at 100 mg/kg [13]: 73%
- inhibition at 1500 mg/kg [14]: 91%
- Selectivity [15]: > 71400
- inhibition at 1 mg/kg [16]: 18%
- inhibition at 5 mg/kg [17]: 69%
- inhibition at 1500 mg/kg [18]: 74%
- Inhibition [19]: 10%
- inhibition at 5 mg/kg [20]: 18%
- inhibition at 1 mg/kg [21]: 75%
- IC50 [22]: 2.2 nM
- inhibition at 1 mg/kg [23]: 34%
- IC50 [24]: 25 nM

Structure (SMILES): C#CCN(C)[C@H](C)Cc1ccccc1 [SELEGILINE]
- inhibition at 0.00625 µM [25]: 21%
- inhibition at 0.00625 µM [26]: 21%
